Bioassay records (PubChem)
Most compounds without a hit are left out; they make up all but 0.59% or so of the library.
OXTR potentiate = human OXTR potentiators, primary screen, fluorescence, CHO-OTR cells, Fluo-8 calcium; Oxytocin receptor (Homo sapiens), P30559; Fluo-8 calcium fluorescence, potentiator mode; 0% = oxytocin EC15, 100% = EC100; activation, % at 3 µM; 320,000 compounds, 0.061% hits;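 active = activation above that plate's cutoff, the mean activation of tested compounds plus 3 SD, cut at about 6.6% in these data, passing the limit was not always enough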;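 also: 100% uses oxytocin at 75 nM as the full agonist control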
Target sequence (P30559 whole entry, looked up): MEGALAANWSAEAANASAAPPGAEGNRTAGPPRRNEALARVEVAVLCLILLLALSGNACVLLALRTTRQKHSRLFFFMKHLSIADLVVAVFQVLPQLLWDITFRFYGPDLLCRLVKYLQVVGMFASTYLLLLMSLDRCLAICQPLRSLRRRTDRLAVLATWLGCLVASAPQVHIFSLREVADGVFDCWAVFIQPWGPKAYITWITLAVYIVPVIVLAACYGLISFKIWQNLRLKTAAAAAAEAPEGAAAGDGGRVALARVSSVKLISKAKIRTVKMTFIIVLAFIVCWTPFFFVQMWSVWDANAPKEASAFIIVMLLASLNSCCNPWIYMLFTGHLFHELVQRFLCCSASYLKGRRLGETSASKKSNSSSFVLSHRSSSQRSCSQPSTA
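Material: CHO-OTR cells, human receptor; compound dosing: single dose, 3.0 µM nominal final compound concentration; schedule: 6 min compound pre-incubation at room temperature, 100 s kinetic read; measured by: kinetic Fluo-8 calcium fluorescence; read-out basis: % activation vs EC15 and EC100 oxytocin; controls: EC15 oxytocin alone as 0%, 75 nM oxytocin as 100%; replicates: singlicate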
V1aR counter = agonists of human V1a receptor, primary screen, counter-screen for OXTR agonist project, fluorescence, CHO-V1R cells. 320,000 compounds, 0.25% hits. activation, % at 3 µM. Vasopressin V1a receptor (Homo sapiens), P37288. Fluo-8 calcium fluorescence, agonist mode; 0% DMSO, 100% 3 nM vasopressin;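 active = activation above the mean activation of all tested compounds plus 3 SD, per screening run, cut at about 20% in these data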;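 also: signal is peak over basal fluorescence ratio across a 100 second FLIPR read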
OXTR ag = human OXTR agonists, primary screen, fluorescence, CHO-OTR cells, Fluo-8 calcium; Oxytocin receptor (Homo sapiens), P30559; Fluo-8 calcium fluorescence; normalized: DMSO 0%, oxytocin 100%; activation, % at 3 µM; 320,000 compounds, 0.32% hits; AID 2435, 2010;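 active = activation above the mean of all tested compounds plus 3 SD, cutoff set per screening run, cut at about 20% in these data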;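 also: peak over basal fluorescence ratio from a 100 s FLIPR kinetic read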
zfTRPN1 agonist = zebrafish TRPN1 channel agonists, primary screen, cell-based, HEK293, calcium fluorescence; HEK293 zebrafish TRPN1-YFP, Fluo-8 calcium fluorescence; 100% = response to 87 µM carbachol; activation, % at 3 µM; 220,000 compounds, 0.18% hits; AID 1424, 2008;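 active = activation above its plate's cutoff, the mean activation of test wells on that plate plus 3 SD, cut at about 19% in these data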;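 also: 0% = DMSO alone and 100% = 87 µM carbachol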
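System: zebrafish TRPN1-YFP in HEK293 cells / Dosing: 3 µM single point / Timing: dye loading 1 h at 37 °C, then 30 min room temperature / Signal: Fluo-8 calcium fluorescence, excitation 470-495 nm, emission 515-575 nm / Read-out basis: percent activation from peak over basal fluorescence ratio, control-normalized / Control set: high carbachol 87 µM, low DMSO alone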
TRPML3 agonist = human TRPML3 channel agonists, primary screen, cell-based, HEK293 TRPML3-YFP, Fluo-8 calcium fluorescence, 3 µM; 100% = the carbachol control signal; activation, % at 3 µM; 220,000 compounds, 0.29% hits;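 active = activation above its plate's cutoff, the mean activation of the plate's test wells plus 3 SD, cut at about 12% in these data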;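 also: 0% = DMSO only wells and 100% = carbachol wells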
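Test system: HEK293 cells stably carrying human TRPML3-YFP; Doses: single dose, 3 µM final nominal compound, 0.3% DMSO final; Schedule: dye loading 1 h 37 °C then 30 min ambient, 125 s read; Technique: Fluo-8 calcium fluorescence; Benchmarks: high control carbachol 87 µM, low control DMSO.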
Active calls of the source: *; · = no result shown; + = active, no number.

SMILES	OXTR potentiate	V1aR counter	OXTR ag	zfTRPN1 agonist	TRPML3 agonist
CC1=NN(c2ccccc2)C(=O)/C1=C\C=C1/N(C)c2ccccc2C1(C)C	-20.9	42.9*	34.3*	5.6	3.5
O=C(Nc1ccc(C(=O)NCCCN2CCN(c3ccc(F)cc3)CC2)cc1)C1=CSCCO1	-14.7	25.7*	29.3*	·	·
O=c1c(O)c(-c2cccs2)oc2ccc(Cl)cc12	-13.4	91.8*	63.2*	48.8*	51.6*
COc1ccc(Cl)cc1NC(=O)NCc1ccccn1	-4.7	-0.2	0.2	·	·
CCC1(c2ccc(F)cc2)NC(=O)N(CC(=O)c2cc(C)n(C3CC3)c2C)C1=O (centres undefined)	-22.3	30.4*	31.3*	·	·
Nc1ccc2c3c(cccc13)CC2	-7.6	46.3*	46.0*	41.7*	19.9*
CC(C)=CCC[C@](C)(O)C1CC[C@]2(C)C1[C@H](O)CC1[C@@]3(C)CC[C@H](O[C@@H]4O[C@H](CO)[C@@H](O)[C@H](O)[C@H]4O[C@@H]4O[C@H](CO)[C@@H](O)[C@H](O)[C@H]4O)C(C)(C)C3CC[C@]12C (some centres undefined)	-12.3	38.1*	70.1*	·	·
CC1(C)C[C@H]2C3=CCC4[C@@]5(C)CC[C@H](O[C@@H]6O[C@H](C(=O)O)[C@@H](O)[C@H](O)[C@H]6O)[C@@](C)(CO)C5CC[C@@]4(C)[C@]3(C)C[C@H](O)[C@@]2(CO)[C@@H](O)[C@@H]1O (some centres undefined)	3.4	1.2	1.5	·	·
O=C(NCc1cccc(C(F)(F)F)c1)c1cccc2c1C(=O)c1ccc(N3CCC(Cc4ccccc4)CC3)cc1S2(=O)=O	-10.9	24.3*	22.9*	·	·
COc1ccccc1C(=O)NNC(=S)NC(=O)c1cccs1	-17.0	50.7*	29.7*	·	·
CCOc1ccc2nc(C)cc(Nc3cccc([N+](=O)[O-])c3)c2c1	-7.7	0.8	-0.7	-0.1	-1.0
COc1cc(/C=C2\SC(=Nc3ccccc3)NC2=O)cc(Cl)c1O	-11.0	69.8*	89.0*	·	·
O=C(NC1CCCC1)c1sc(=S)n2c1[nH]c(=O)c1ccccc12	-15.5	7.8	10.5	2.1	0.2
Cc1nnc(N/N=C/C(C)c2ccccc2)[nH]c1=O (centres undefined)	-1.4	0.3	1.9	0.0	0.7
CC(C)(C)NC(=S)NNC(=O)[C@H]1C[C@@H]1c1ccccc1	-2.5	0.1	0.1	0.3	0.9
CCc1ccc(NC(=O)C2(c3ccccc3)CC2(Cl)Cl)cc1 (centres undefined)	-25.1	30.4*	25.4*	13.6	5.5
COc1ccc(-c2c(C)c3ccc(O)cc3oc2=O)cc1OC	-5.9	1.0	-0.9	·	·
CCOC(=O)C1CCN(C(=O)c2ccccc2NC(=O)C2=C(C)OCCS2)CC1	-7.6	-1.2	-0.4	·	·
CSC1=NSC2=NC(=O)/C(=C\c3cccs3)C(=N)N12	-3.6	1.5	1.9	1.9	0.5
COC(CNC(=O)c1cn(C)c2ccc(S(=O)(=O)N3CCOCC3)cc2c1=O)OC	-5.9	-0.3	-0.3	·	·
CSC1=NSC2=NC(=O)/C(=C/c3coc4ccc(O)cc4c3=O)C(=N)N12	-18.6	77.0*	103.6*	1.3	1.0
COc1ccc(CCn2c(-c3cc([N+](=O)[O-])cc([N+](=O)[O-])c3)nc3nc4ccccc4nc32)cc1	0.3	0.6	0.1	-0.5	0.6
Cc1ccc2ncc(S(=O)(=O)c3ccccc3)c(N3CCCCC3C)c2c1 (centres undefined)	-9.2	-1.3	-0.4	·	·
COc1cccc(CNC(=O)C(c2ccc(Cl)cc2)C(C)C)c1 (centres undefined)	-7.3	3.8	-1.9	-2.3	0.3
CCCCNC(=O)CCn1c(=O)c2ccccc2n(Cc2ccc(Cl)cc2)c1=O	15.2*	1.5	-0.5	1.0	1.1
SMILES	OXTR potentiate	V1aR counter	OXTR ag	zfTRPN1 agonist	TRPML3 agonist
O=C(CN1CCN(Cc2ccccc2)CC1)NNC(=O)c1ccccc1	-4.0	0.5	-0.8	·	·
CC(C)CCNC(=O)C(=O)Nc1ccc2c(c1)N(S(=O)(=O)c1cccs1)CCC2	-7.6	3.1	2.8	·	·
COc1cc(C(=O)NNC(=S)NC(=O)c2ccc3c(c2)OCO3)cc(OC)c1OC	-4.9	0.2	7.8	0.2	0.1
CCCC(C)C(=O)Nc1ncc(S(=O)(=O)c2ccc([N+](=O)[O-])cc2)s1 (centres undefined)	-11.5	45.8*	22.5*	·	·
C/C=C(/C)C(=O)OC1CC(C)(C)C[C@H]2C3=CC[C@@H]4[C@@]5(C)CCC(O[C@@H]6O[C@@H](C(=O)O)[C@@H](O)C(O[C@@H]7OC[C@H](O)[C@@H](O)[C@@H]7O[C@@H]7OC(CO)C(O)[C@@H](O)[C@@H]7O)C6O[C@@H]6OC(CO)C(O)C(O)C6O)[C@@](C)(CO)[C@@H]5CC[C@]4(C)[C@]3(C)CC(O)[C@@]12CO (some centres undefined)	-12.2	22.4*	44.3*	·	·
C=CCn1cc(CN2CCC(C(=O)Nc3cccc(-c4cccc(F)c4)c3)CC2)c(C)n1	-8.7	5.0	2.3	·	·
COc1cccc2c1C(=O)c1c(O)c3c(c(O)c1C2=O)C[C@@](O)(C(=O)CO)C[C@@H]3O[C@H]1C[C@H](N)[C@H](O)[C@H](C)O1	-9.9	22.9*	24.6*	27.1*	11.3
NC(=O)CC(NC(=O)c1cccc(Br)c1)c1ccc(NC2CCCCCCC2)c([N+](=O)[O-])c1 (centres undefined)	-2.2	0.5	-0.7	·	·
CC1CCCC(NC(=O)CN(C)CC(=O)Nc2ccc(F)cc2)C1C (centres undefined)	-5.0	0.0	1.4	·	·
COc1ccc(CCn2c(-c3cc([N+](=O)[O-])cc([N+](=O)[O-])c3)nc3nc4ccccc4nc32)cc1OC	12.2*	-0.7	1.4	-1.0	0.8
COc1ccc(C2(c3ccc(OC)cc3)NC(=O)N(CC(=O)N3CCOCC3)C2=O)cc1	-0.1	0.7	2.3	·	·
CCN(CC)c1ccc(/C=C2\SC(=O)N(C(C)C)C2=O)o1	10.2	-0.2	-0.1	40.4*	9.2
Cc1ccc(S(=O)(=O)N(C)CC(=O)NNC(=O)CCS(=O)(=O)c2ccccc2)cc1	0.3	0.5	1.4	·	·
COc1ccccc1-c1cc(C(=O)NC2CCN(C)CC2)c2ccc(Cl)c(C)c2n1	-3.3	12.3	20.4*	·	·
O=C(O)c1ccc(-c2ccc(/C=N/Nc3ccc([N+](=O)[O-])cc3)o2)cc1	-33.2	64.7*	50.8*	38.7*	23.7*
NC(=S)N/N=C/c1cccc(O)c1O	-5.6	-0.1	0.2	-0.1	-0.7
N#Cc1c(NC(=S)NC(=O)c2ccccc2)sc2c1CCN(CCc1ccccc1)C2	-14.6	56.8*	28.4*	23.6*	14.4*
Cc1ccc(SCC(=O)NNC(=O)CNC(=O)c2ccccc2F)cc1	-1.5	0.2	-0.4	·	·
Cc1cc(/C=C2\C(=N)N3N=C(c4ccco4)SC3=NC2=O)c(C)n1Cc1ccccc1	-17.2	54.2*	36.1*	5.6	0.4
